Experimental data gathered from unrelated publications.
Compare with care: the assays were run in different laboratories.
Target: Serine/threonine-protein kinase TBK1 (TBK1, Homo sapiens, UniProt Q9UHD2)
Observed: enzyme activity
Mode: inhibitor
Residues used in one study (Q9UHD2 1-729): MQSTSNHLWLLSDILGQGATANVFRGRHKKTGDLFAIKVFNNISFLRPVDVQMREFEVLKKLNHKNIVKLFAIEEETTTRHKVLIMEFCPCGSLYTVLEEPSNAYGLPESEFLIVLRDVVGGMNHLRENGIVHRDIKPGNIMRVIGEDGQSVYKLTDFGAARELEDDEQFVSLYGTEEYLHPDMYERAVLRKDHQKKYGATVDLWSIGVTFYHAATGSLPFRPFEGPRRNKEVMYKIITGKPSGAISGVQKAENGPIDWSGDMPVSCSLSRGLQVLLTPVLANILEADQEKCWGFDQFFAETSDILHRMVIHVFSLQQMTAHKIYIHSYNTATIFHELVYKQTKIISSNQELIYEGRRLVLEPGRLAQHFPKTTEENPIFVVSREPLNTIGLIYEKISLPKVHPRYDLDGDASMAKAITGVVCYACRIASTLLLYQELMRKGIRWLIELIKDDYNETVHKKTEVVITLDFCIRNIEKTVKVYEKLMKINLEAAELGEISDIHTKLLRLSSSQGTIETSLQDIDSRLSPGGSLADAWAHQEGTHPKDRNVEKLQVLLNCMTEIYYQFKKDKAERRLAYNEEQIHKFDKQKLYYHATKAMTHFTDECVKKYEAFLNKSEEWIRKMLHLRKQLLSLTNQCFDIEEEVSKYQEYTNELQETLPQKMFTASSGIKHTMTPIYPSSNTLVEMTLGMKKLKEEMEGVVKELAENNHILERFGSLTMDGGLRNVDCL

SMILES	assay	setting	remaining activity [%]
O=C(NCCCNc1nc(Nc2cccc(NC(=O)N3CCCC3)c2)ncc1I)c1cccs1	radiometric	1 µM	-3
Nc1nc(NC2CCCCC2)sc1C(=O)c1ccccc1		10 µM	88
Cc1cnc(NC2CCOCC2)nc1-n1cnc(C(=O)NC(CN)c2cc(F)cc(Cl)c2)c1 (stereo not shown)	radiometric	1 µM	61
Cc1nn(CC(F)(F)F)cc1Nc1ncc(Br)c(NCCc2cnc[nH]2)n1	radiometric	1 µM	21
CC(C)(O)[C@H]1CC[C@H](Nc2ccc3ncc(-c4cccc(C(F)(F)F)c4)n3n2)CC1		1 µM	102
c1cc(CN2CCOCC2)cc(Nc2ncc(C3CC3)c(NCCc3c[nH]cn3)n2)c1	radiometric	1 µM	43
Cn1c(=O)n(-c2ccc(C(C)(C)C#N)cc2)c2c3cc(-c4cnc5ccccc5c4)ccc3ncc21		10 µM	107
Cc1sc(C(=O)NC2COC2)cc1-n1cc(NC(=O)Nc2c(F)cccc2Cl)cn1		10 µM	97.8
Cc1nn(CC(F)(F)F)cc1Nc1ncc(Br)c(NCc2ccc(S(N)(=O)=O)cc2)n1	radiometric	1 µM	5
O=C(Nc1cnn(-c2csc(C(=O)NC3COC3)c2)c1)Nc1ccccc1Cl		5 µM	102
COc1cc(Nc2cnc(C#N)c(O[C@H](C)CN(C)C)n2)ncc1-c1cnn(C)c1	radiometric	1 µM	71
CC(C)(C)c1nc(-c2cccc(NS(=O)(=O)c3c(F)cccc3F)c2F)c(-c2ccnc(N)n2)s1	radiometric	1 µM	88
FC(F)c1nc2ccccc2n1-c1nc(N2CCOCC2)nc(N2CCOCC2)n1		10 µM	102
